# Measured values taken from ChEMBL document CHEMBL1122921, “Stereoselective antitumor properties in the Lewis lung carcinoma model using bis(morpholinomethyl) derivatives of tricyclic bis(dioxopiperazines)” (1985).
# “And” between values parts separate entries of the source, which are not always exact repeats. Equal entries are not always repeated.
# Assays:
# Mus musculus [1] = organism: Mus musculus; experiment: Number of 50-day survivors Out of 8 mice; assay type: functional
# Method in brief: (§1)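 Female BDF1 mice (19–21 g), 8–9 per group. Lewis lung carcinoma implanted on day 0 and the leg amputated on day 9. From day 9, 160 mg/kg ip q2d×4, given as a suspension or solution in 0.9% NaCl. Mice dying and those killed on day 50 were autopsied for body weight, lung weight, metastases (<2 or >2 mm) and metastasis incidence. Median survival and ILS were recorded, with ≥25% ILS taken as activity.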
# Mus musculus [2] = organism: Mus musculus; experiment: Percent increase in life span was measured in mice; assay type: functional
# Method in brief: (§2)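 Female BDF1 mice (19–21 g), 10 per group. Lewis lung carcinoma, 10^5 cells in 0.05 mL, implanted in the right hind leg on day 0, and the leg amputated on day 10. Dosing was 160 mg/kg ip in 0.9% NaCl made daily, either from -1 h on day 0 q2d×5 (preamputation) or from day 11 q2d×4 (postamputation). Survivors were killed and autopsied on day 50, and values were averaged over all 10 mice. ILS ≥25% is taken as activity.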
# Mus musculus [3] = organism: Mus musculus; experiment: Compound was tested against autopsying on day 50th metastasis( <2 mm size.) in mice.; assay type: functional; method in brief: as §1
# Mus musculus [4] = organism: Mus musculus; experiment: Number of mice with metastasis Out of 8 mice; assay type: functional; method in brief: as §1
# Mus musculus [5] = organism: Mus musculus; experiment: Average body weight of mice was determined; assay type: functional; method in brief: as §1
# Mus musculus [6] = organism: Mus musculus; experiment: Compound was tested against autopsying on day 50th metastasis( >2 mm size.) in mice.; assay type: functional; method in brief: as §2
# Mus musculus [7] = organism: Mus musculus; experiment: Average lung weight of mice was determined; assay type: functional; method in brief: as §2
# Mus musculus [8] = experiment: Median survival time of 10 BDF1 mice was tested after administration of compound (Postamputation schedule 160 mg/kg)
# Mus musculus [9] = organism: Mus musculus; experiment: Number of 50-day survivors Out of 9 mice; assay type: functional; method in brief: as §1
# Mus musculus [10] = organism: Mus musculus; experiment: Compound was tested against autopsying on day 50th metastasis( <2 mm size) in mice; assay type: functional; method in brief: as §1
# Mus musculus [11] = organism: Mus musculus; experiment: Compound was tested against autopsying on day 50th metastasis( >2 mm size) in mice; assay type: functional
# Method in brief: (§3)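 Female BDF1 mice (19–21 g), 10 per group, were implanted with 10^5 Lewis lung cells in the right hind leg on day 0, with leg amputation on day 10. Dosing was 160 mg/kg ip, either from −1 h on day 0 q2d×5 or from day 11 q2d×4, in saline prepared daily. Survivors were killed on day 50, and lung metastases were counted by size. Values are averages over 10 mice, dying and killed.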
# Mus musculus [12] = organism: Mus musculus; experiment: Number of mice with metastasis out of 9 mice tested; assay type: functional
# Method in brief: (§4)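 Female BDF1 mice (19–21 g) were implanted with Lewis lung carcinoma on day 0 and amputated on day 9. Dosing was 160 mg/kg ip from day 9, q2d×4, as a suspension or solution in 0.9% NaCl. Dying mice and mice killed on day 50 were autopsied to count metastases (<2 mm, >2 mm) and mice bearing metastases.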
# Mus musculus [13] = organism: Mus musculus; experiment: Number of mice with metastasis Out of 9 mice; assay type: functional; method in brief: as §1
# Mus musculus [14] = experiment: Median survival time of 10 BDF1 mice was tested after administration of compound (Preamputation schedule 160 mg/kg); assay type: functional; method in brief: as §2
# Mus musculus [15] = experiment: Median survival time of 10 BDF1 mice was tested for compound (Postamputation schedule 160 mg/kg); assay type: functional; method in brief: as §2
# Mus musculus [16] = organism: Mus musculus; experiment: (§5) Percent of mice without metastasis.; assay type: functional
# Mus musculus [17] = organism: Mus musculus; experiment: Compound was tested against autopsying on day 50th metastasis( <1 mm size) in mice; assay type: functional; method in brief: as §3
# Mus musculus [18] = organism: Mus musculus; experiment: Average number of metastasis per mouse.; assay type: functional
# Method in brief: (§6)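 Female BDF1 mice (19–21 g) implanted with Lewis lung carcinoma on day 0. The tumour-bearing leg was amputated on day 9 or 10. Dosing was 160 mg/kg ip q2d in 0.9% NaCl. Dying mice were autopsied, and survivors were killed and autopsied on day 50.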
# Mus musculus [19] = organism: Mus musculus; experiment: Average lung weight per mouse was determined; assay type: functional; method in brief: as §6
# Mus musculus [20] = organism: Mus musculus; experiment: Number of 50-day survivors out of 9 mice; assay type: functional; method in brief: as §1
# Mus musculus [21] = organism: Mus musculus; experiment: compound was tested against autopsying on day 50th metastasis( <[…] mm size.) in mice.; assay type: functional; method in brief: as §4
# Mus musculus [22] = organism: Mus musculus; experiment: compound was tested against autopsying on day 50th metastasis( >2 mm size.) in mice.; assay type: functional; method in brief: as §3
# Mus musculus [23] = organism: Mus musculus; experiment: Number of 50-day survivors Out of 10 mice; assay type: functional; method in brief: as §2
# Mus musculus [24] = organism: Mus musculus; experiment: Number of 50-day survivors out of 10 mice; 2 mice died out of 6 with one metastasis each (5mm i.d.); assay type: functional
# Mus musculus [25] = organism: Mus musculus; experiment: Compound was tested against autopsying on day 50th metastasis( 1-2 mm size) in mice; assay type: functional; method in brief: as §3
# Mus musculus [26] = organism: Mus musculus; experiment: compound was tested against autopsying on day 50th metastasis( 1-2 mm size.) in mice.; assay type: functional; method in brief: as §3
# Mus musculus [27] = organism: Mus musculus; experiment: compound was tested against autopsying on day 50th metastasis( <1 mm size.) in mice.; assay type: functional; method in brief: as §3
# Mus musculus [28] = organism: Mus musculus; experiment: Average lung weight per mouse.; assay type: functional; method in brief: as §6
# Mus musculus [29] = organism: Mus musculus; experiment: as §5; assay type: functional; remark: listed apart in the source
smiles,measurement,setting,value
O=C1CN2CCN3CC(=O)NC(=O)[C@H]3C2C(=O)N1 (stereo partly drawn),N/T,Mus musculus [1],3
same,ILS,Mus musculus [2],34%
same,Average No. of metastasis,Mus musculus [3],1%
same,M/T,Mus musculus [4],5
same,Body weight,Mus musculus [5],17.8 g
same,Average No. of metastasis,Mus musculus [6],14%
same,Lung weight,Mus musculus [7],813 mg
same,MST,Mus musculus [8],45 days
O=C1CN2CCN3CC(=O)N(CN4CCOCC4)C(=O)[C@@H]3C2C(=O)N1CN1CCOCC1 (stereo partly drawn),N/T,Mus musculus [9],5
same,ILS,Mus musculus [2],>49%
same,Average No. of metastasis,Mus musculus [10],0 count
same,Average No. of metastasis,Mus musculus [11],9 count
same,M/T,Mus musculus [12],4
same,Body weight,Mus musculus [5],19.4 g
same,Lung weight,Mus musculus [7],564 mg
same,MST,Mus musculus [8],>50 days
O=C1CN2CCN3CC(=O)NC(=O)[C@@H]3C2C(=O)N1 (stereo partly drawn),N/T,Mus musculus [9],2
same,ILS,Mus musculus [2],16%
same,Average No. of metastasis,Mus musculus [10],2 count
same,Average No. of metastasis,Mus musculus [11],13 count
same,M/T,Mus musculus [13],7
same,Body weight,Mus musculus [5],17.7 g
same,Lung weight,Mus musculus [7],749 mg
same,MST,Mus musculus [8],39 days
O=C1CN2CCN3CC(=O)N(CN4CCOCC4)C(=O)[C@H]3C2C(=O)N1CN1CCOCC1 (stereo in doubt; 3),MST,Mus musculus [14],38.5 days
same,MST,Mus musculus [15],35 days
same,N/T,Mus musculus [9],5
same,Mice,Mus musculus [16],30% and 20%
same,Average No. of metastasis,Mus musculus [17],0.2 count
same,Average No. of metastasis,Mus musculus [18],15 and 13.8
same,Lung weight,Mus musculus [19],754 mg and 752 mg
same,N/T,Mus musculus [20],5
O=C1CN2CCN3CC(=O)N(CN4CCOCC4)C(=O)[C@H]3C2C(=O)N1CN1CCOCC1 (stereo in doubt; form 1),MST,Mus musculus [14],39 days
same,N/T,Mus musculus [9],7
same,Average No. of metastasis,Mus musculus [21],0 count
same,Average No. of metastasis,Mus musculus [22],3 count
same,M/T,Mus musculus [12],1
same,Body weight,Mus musculus [5],19.9 g
same,Lung weight,Mus musculus [7],369 mg
O=C1CN2CCN3CC(=O)N(CN4CCOCC4)C(=O)[C@H]3C2C(=O)N1CN1CCOCC1 (stereo in doubt; form 2),MST,Mus musculus [14],39 days
same,N/T,Mus musculus [23],4
same,N/T,Mus musculus [24],6
same,Mice,Mus musculus [16],40%
same,Average No. of metastasis,Mus musculus [25],3.5 count
same,Average No. of metastasis,Mus musculus [17],1 count
same,Average No. of metastasis,Mus musculus [11],8.3 count
same,Average No. of metastasis,Mus musculus [26],2.6 count
same,Average No. of metastasis,Mus musculus [27],0.3 count
same,Average No. of metastasis,Mus musculus [22],4.8 count
same,Average No. of metastasis,Mus musculus [18],12.8 and 7.7
same,Lung weight,Mus musculus [19],641 mg
same,Lung weight,Mus musculus [28],538 mg
same,Mice,Mus musculus [29],40%
